In PubChem BioAssay:
Inconclusive results are not listed.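 How the source made its calls, unless noted: active means viability increase at or above a cutoff of the median across tested compounds plus 3 SD (cut at about 8.5% in these data, passing the limit was not always enough); inconclusive means some gains above the cutoff, reason not given; inactive means the rest.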

Legend:
[1] = OD615 S. cerevisiae growth inhibition, permissive medium, pilot counter-assay, permissive growth control for S. cerevisiae lifespan shortening project (AID 705;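 active means growth inhibition above 25% in both replicates, a cutoff set 3 SD above the mean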); details: OD615, 24 h, at 10 µM, stronger effect = higher value
Procedure, shortened: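 assay system = Saccharomyces cerevisiae strain carrying genetically modified DeaD replicative-lifespan system | technique = absorbance (optical density) at 615 nm | buffer or medium = permissive raffinose/galactose medium | timing = cells pre-grown 4 h, then 24 h compound exposure, 30 °C humidified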

[2] = Restrictive medium S. cerevisiae growth inhibition, OD615, pilot screen of yeast lifespan reduction project, restrictive growth control (AID 706;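 active means growth inhibition above a set limit, 3 SD over mean compound inhibition, in both replicates, cut at about 43% in these data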;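 further: modified DeaD lifespan yeast strain shifted to restrictive glucose medium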); details: OD615, 48 h, at 10 µM, stronger effect = higher value
Procedure, shortened: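 System: modified S. cerevisiae. Buffer or medium: CSMM-D glucose medium. Incubation: 4 h pre-growth plus 48 h compound exposure, 30 °C. Detection: absorbance (optical density) measured at 615 nm.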

[3] = viability gain of MRP-1-high H69AR cells under doxorubicin, pilot screen, MRP-1 activator project, CellTiter-Glo, duplicate (AID 807); details: H69AR viability with doxorubicin, CellTiter-Glo luminescence; at 10 µM; stronger effect = higher value;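 further: compound pretreatment 18-22 h then 72 h combined with doxorubicin; 0% = doxorubicin alone and 100% = vehicle without doxorubicin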
[4] = growth suppression of beta-catenin knockout HCT116, pilot screen, human colon tumor cells (AID 823;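 active means cell viability at or below a set limit in both duplicate runs, the limit being the all-compound median minus 4 SD, cut at about 23% in these data, passing the limit was not always enough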;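 further: 0% = wells killed by 20 µM Hyamine and 100% = untreated DMSO cell wells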); details: CellTiter-Glo, 60 h, at 10 µM, stronger effect = lower value
[5] = growth suppression of PTEN-deleted HCT116, pilot screen, cell-based, HCT116 clonal line, CellTiter-Glo (AID 824;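 active means viability at or below 27.92% in each of two runs, the all-compound median minus 4 SD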;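 further: 0% = 20 µM Hyamine control and 100% = vehicle cell control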); details: 60 h, at 10 µM, stronger effect = lower value
[6] = inhibitors of the yeast RAM network, pilot screen, dse1pr::URA3 reporter, 5-FOA selection (AID 869;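 active means inhibition over a set limit, the all-compound mean plus 3 SD, in both replicate runs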;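 further: 0% = DMSO wells with no growth and 100% = 10 µM 1-NA-PP1 with full growth; RAM network block rescues cells from 5-FOA so hits raise OD615 growth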); details: S. cerevisiae dse1pr::URA3 5-FOA growth, OD615, 2 d; at 10 µM; stronger effect = higher value; strain carries analog-sensitive mutant Cbk1 kinase
[7] = RAM signaling pathway blockade in yeast – S. cerevisiae, Pdr1DBD-CYC8 efflux-inhibited sensitized strain, primary screen (AID 1298;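 active means RAM network inhibition above 8.4% in each of two replicates, 3 SD over the compound average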;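 further: 0% = DMSO untreated cells without growth and 100% = 10 µM 1-NA-PP1 full growth; higher means more yeast growth rescued from 5-FOA killing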); details: S. cerevisiae cbk1-as DSE1-URA3 strain, 5-FOA growth OD615, 2 d; at 50 µM; stronger effect = higher value

Cc1ccc2oc(=O)c3cnn(CC(=O)N(CCCN4CCOCC4)Cc4ccco4)c3c2c1
inactive: growth inhibition [1] -16.5% | growth inhibition [2] -28.7% | viability increase [3] -3.59% | viability [4] 93.2% | viability [5] 87.9% | inhibition [6] 1.55% | RAM network inhibition [7] 3.73%

CCCN(CCC)S(=O)(=O)c1ccc(C(=O)NCc2ccc3c(c2)OCO3)cc1
inactive: growth inhibition [1] -12.9% | growth inhibition [2] -18.8% | viability increase [3] -3.62% | viability [4] 94.5% | viability [5] 80.3% | inhibition [6] 2.21% | RAM network inhibition [7] 4.05%

OC(COc1ccc(Cl)c2ccccc12)CN1CCN(c2ccccn2)CC1 (stereo unspecified)
inactive: growth inhibition [1] -5.89% | growth inhibition [2] -11.6% | viability increase [3] -3.19% | viability [4] 94.9% | viability [5] 95.2% | inhibition [6] -0.275% | RAM network inhibition [7] 4.46%

O=C(O)c1ccc(N2CCCCCC2)c(N2C(=O)c3ccccc3C2=O)c1
inactive: growth inhibition [1] -18% | growth inhibition [2] 4.7% | viability increase [3] -0.78% | viability [4] 108% | viability [5] 98.2% | inhibition [6] 0.945% | RAM network inhibition [7] 3.42%

O=C(O)[C@H](Cc1ccccc1)N1Cc2ccccc2C1=O
inactive: growth inhibition [1] -4.39% | growth inhibition [2] -15% | viability increase [3] -2.35% | viability [4] 95.3% | viability [5] 97.4% | inhibition [6] 1.4% | RAM network inhibition [7] 1.15%

CCCS(=O)(=O)NCc1cn2c(C)csc2n1
inactive: growth inhibition [1] -0.385% | growth inhibition [2] 17.2% | viability increase [3] -2.28% | viability [4] 102% | viability [5] 92.6% | inhibition [6] 2.58% | RAM network inhibition [7] 5.52%

CCOC(=O)C1Cc2ccccc2C(=O)O1 (stereo unspecified)
inactive: growth inhibition [1] -4.84% | growth inhibition [2] -2.44% | viability increase [3] -0.24% | viability [4] 96.4% | viability [5] 100% | inhibition [6] 0.47% | RAM network inhibition [7] 5.42%

COc1ccc(OC)c(CN2CCN(c3ccccc3OC)CC2)c1
inactive: growth inhibition [1] -7.27% | growth inhibition [2] -8.51% | viability increase [3] -0.4% | viability [4] 61.2% | viability [5] 71.6% | inhibition [6] 1.86% | RAM network inhibition [7] 5.18%

Cc1c(C(=O)NCC2CCCO2)oc2ccc(S(=O)(=O)N3CC(C)CC(C)C3)cc12 (stereo unspecified)
inactive: growth inhibition [1] -2.38% | growth inhibition [2] 14.2% | viability increase [3] -4.71% | viability [4] 44.5% | viability [5] 38.1% | inhibition [6] 3.72% | RAM network inhibition [7] 4.28%

COc1cccc(-c2nc(CS(=O)CC(=O)NC3CC3)c(C)o2)c1 (stereo unspecified)
inactive: growth inhibition [1] 1.62% | growth inhibition [2] 14.2% | viability increase [3] -2.91% | viability [4] 101% | viability [5] 101% | inhibition [6] 0.52% | RAM network inhibition [7] 0.14%

CCCC(=O)Nc1nc2ccc(S(=O)(=O)N3CCCCC3)cc2s1
inactive: growth inhibition [1] -20.7% | growth inhibition [2] -19.5% | viability increase [3] -6.94% | viability [4] 32.5% | viability [5] 37.3% | inhibition [6] 1.27% | RAM network inhibition [7] 1.93%

Cc1cc(NC(=O)CSc2ccc3nnc(-c4ccccn4)n3n2)no1
inactive: growth inhibition [1] -3.09% | growth inhibition [2] 10.1% | viability increase [3] -1.04% | viability [4] 102% | viability [5] 90.4% | inhibition [6] 0.535% | RAM network inhibition [7] 1.71%

S=c1[nH]nc(-c2ccncc2)n1Cc1ccccc1
inactive: growth inhibition [1] -4.1% | growth inhibition [2] -9.11% | viability increase [3] -1.9% | viability [4] 100% | viability [5] 93.7% | inhibition [6] 0.265% | RAM network inhibition [7] 1.95%

CN1CCN(CCCNC(=O)c2cc3c(=O)n(C)c4ccccc4c3s2)CC1
inactive: growth inhibition [1] 0.78% | growth inhibition [2] -4.68% | viability increase [3] -7.62% | viability [4] 53.1% | viability [5] 45.6% | inhibition [6] 0.835% | RAM network inhibition [7] 1.14%

CCOc1ccccc1NC(=O)N1CCCC1C(=O)Nc1ccc(-n2cnnn2)c(C)c1 (stereo unspecified)
inactive: growth inhibition [1] -11.3% | growth inhibition [2] -16.2% | viability increase [3] 0.16% | viability [4] 102% | viability [5] 97.9% | inhibition [6] 1.86% | RAM network inhibition [7] 2.1%

CC(=O)Nc1ccc(-n2c(C)c(C(C)=O)c(C(C)=O)c2C)cc1
inactive: growth inhibition [1] -2.51% | growth inhibition [2] -2.06% | viability increase [3] -2.3% | viability [4] 102% | viability [5] 101% | inhibition [6] 0.515% | RAM network inhibition [7] 4.97%

CN1CCN(c2nc3c(c(=O)n(C)c(=O)n3C)n2CCSc2nc3ccccc3s2)CC1
inactive: growth inhibition [1] -5.4% | growth inhibition [2] -16.2% | viability increase [3] -3.94% | viability [4] 100% | viability [5] 96.1% | inhibition [6] 1.37% | RAM network inhibition [7] 3.29%

Cc1ccc(CC(CC(=O)O)C(=O)NC2CCCCC2)cc1 (stereo unspecified)
inactive: growth inhibition [1] -8.33% | growth inhibition [2] -0.295% | viability increase [3] -0.76% | viability [4] 101% | viability [5] 99.2% | inhibition [6] 2.5% | RAM network inhibition [7] 3.83%

Cc1ccc(C2CC(c3cccc(C)c3)n3nc(N)nc3N2)cc1 (stereo unspecified)
inactive: growth inhibition [1] -0.275% | growth inhibition [2] 16.7% | viability increase [3] -3.52% | viability [4] 89.6% | viability [5] 81% | inhibition [6] 1.81% | RAM network inhibition [7] 1.43%

CCCSc1n[nH]c(NC(C)=O)n1
inactive: growth inhibition [1] -9.97% | growth inhibition [2] 7.95% | viability increase [3] -0.65% | viability [4] 98.6% | viability [5] 101% | inhibition [6] 2.27% | RAM network inhibition [7] 2.41%

CC1(C)CC(=O)C(C=Nc2ccccc2)=C(O)C1
inactive: growth inhibition [1] -7.81% | growth inhibition [2] 1.81% | viability increase [3] -1.32% | viability [4] 98.1% | viability [5] 96.2% | inhibition [6] 2.92% | RAM network inhibition [7] 1.59%

CCOC(=O)C1=C(C)Nc2nc(C)nn2C1c1ccc(OCC)c(OC)c1 (stereo unspecified)
inactive: growth inhibition [1] -8.05% | growth inhibition [2] -3.29% | viability increase [3] -4.07% | viability [4] 101% | viability [5] 99% | inhibition [6] 1.44% | RAM network inhibition [7] 0.63%

Cc1ccn2c(-c3csc(NCc4ccco4)n3)c(C)nc2c1
inactive: growth inhibition [1] -1.21% | growth inhibition [2] 2.84% | viability increase [3] -4.37% | viability [4] 66.6% | viability [5] 71.8% | inhibition [6] 3.51% | RAM network inhibition [7] 3.65%

CCc1ccc(Nc2cc(C)nc3nc(C)nn23)cc1
inactive: growth inhibition [1] -16.8% | growth inhibition [2] -7.12% | viability increase [3] -4.04% | viability [4] 96.8% | viability [5] 96% | inhibition [6] 1.99% | RAM network inhibition [7] 4.01%

CCOC(=O)C1=C(C)S/C(=C\N(C)C)C1=O
inactive: growth inhibition [1] -8.63% | growth inhibition [2] -1.29% | viability increase [3] -0.78% | viability [4] 98.6% | viability [5] 90.3% | inhibition [6] -0.055% | RAM network inhibition [7] -2.3%

CCCCCCN1C(=O)C(O)=C(C(C)=O)C1c1ccc(Cl)cc1 (stereo unspecified)
inactive: growth inhibition [1] -6.47% | growth inhibition [2] 7.25% | viability increase [3] 0.3% | viability [4] 106% | viability [5] 100% | inhibition [6] -0.245% | RAM network inhibition [7] 8.31%

Cc1nn(-c2ccccc2)c2sc(C(=O)n3cccn3)cc12
inactive: growth inhibition [1] -10.7% | growth inhibition [2] -9.12% | viability increase [3] -3.24% | viability [4] 89.8% | viability [5] 92.4% | inhibition [6] 2.99% | RAM network inhibition [7] 8.3%

CCn1c(=NC(=O)CN2C(=O)CCC2=O)sc2c(OC)ccc(OC)c21
inactive: growth inhibition [1] -5.83% | growth inhibition [2] -14.7% | viability increase [3] -2.94% | viability [4] 87.4% | viability [5] 96% | inhibition [6] 2.75% | RAM network inhibition [7] 6.17%

COc1ccc(OC)c(S(=O)(=O)Nc2ccc(OCC(=O)O)cc2)c1
inactive: growth inhibition [1] -9.87% | growth inhibition [2] -4.85% | viability increase [3] -0.45% | viability [4] 98.3% | viability [5] 91.1% | inhibition [6] 0.98% | RAM network inhibition [7] 2.71%

CC(=O)Nc1ccc(S(=O)(=O)NCCSCc2ccco2)cc1
inactive: growth inhibition [1] -4.83% | growth inhibition [2] 16.6% | viability increase [3] -4.43% | viability [4] 82.2% | viability [5] 86% | inhibition [6] 2.15% | RAM network inhibition [7] 2.29%

O=C(Nc1c(C(=O)N2CCCC2)cnn1-c1ccccc1)c1cccc(F)c1
inactive: growth inhibition [1] -7.52% | growth inhibition [2] -1.27% | viability increase [3] -0.46% | viability [4] 96.7% | viability [5] 98.9% | inhibition [6] 0.475% | RAM network inhibition [7] 1.02%

CCCOc1ccc(C2c3c(oc4cc(C)c(C)cc4c3=O)C(=O)N2CCCN(C)C)cc1 (stereo unspecified)
inactive: growth inhibition [1] -3.96% | growth inhibition [2] -1.01% | viability increase [3] 0.77% | viability [4] 104% | viability [5] 109% | inhibition [6] 0.185% | RAM network inhibition [7] -0.1%

COc1ccc(CC(=O)N2CC3(C)CC2CC(C)(C)C3)cc1OC (stereo unspecified)
inactive: growth inhibition [1] -8.12% | growth inhibition [2] -2.29% | viability increase [3] -2.91% | viability [4] 92.7% | viability [5] 88.2% | inhibition [6] 2.62% | RAM network inhibition [7] 6.83%
